Assay: Toxicity liver stage against HepG2, at 10uM
Type: cell-based
Design: test concentration 10 uM, cell line HepG2-A16-CD81EGFP
Settings: human, HepG2-A16-CD81EGFP cells; read-out: INHIBITION
Method in brief: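 Uninfected HepG2-A16-CD81EGFP cells, 3 × 10^3 per well, 1536-well, plated on prespotted compound at 10 μM final, parasite-free screening media added to match infected plates; puromycin 10 μM positive, DMSO 0.5% negative; run in parallel with 48 h PbLuc assay at 37 °C, 5% CO2; viability by CellTiter-Glo luminescence, normalized to controls.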

Structure (SMILES)	cytotoxicity at 10 µM [%]
CN1CC[C@H](c2nnc(-c3cncn3C)o2)C1	-2.88
CC(=O)N1N=C(COc2ccc3c(c2)OCO3)OC1c1cccc(Cl)c1 (stereo not given)	-1.77
Cc1nnsc1C(=O)NCCn1ccc(-c2ccncc2)n1	1.92
COc1cccc(CC(=O)N2CCc3ncnc(C)c3CC2)c1	-1.59
CCCS(=O)(=O)N1C[C@@H]2COC[C@@H](Cc3nc(C)no3)[C@@H]2C1	6.34
COCCC(=O)N1CCC2(COCc3cnc(NCC4CC4)nc32)C1 (stereo not given)	6.24
CN1CCN(c2nsc(-c3cccnc3)c2C#N)CC1	0.916
O=S(=O)(c1ccccc1F)N1CCCC(c2nccs2)C1 (stereo not given)	-11
CC(=O)N1CCC(c2cc(C(F)(F)F)nc3nccn23)CC1	-2.11
COCCN1CCCC1c1nccnc1Nc1nccs1 (stereo not given)	-7.55
COc1cccc(CN2CC[C@H]3[C@@H](C2)[C@H](c2ccsc2)CN3C(C)=O)c1	-5.61
CC(=O)N1CC2(CCN(Cc3ccc(Cl)cc3)CC2)Cc2ccccc21	14.2
CC(C)c1nnc(NC(=O)C2CSCN2C(=O)C2CCC2)s1 (stereo not given)	5.04
CCCN1CCCN(C(=O)c2ccc(Oc3cccnc3)cc2)CC1	-46.9
COCCCc1nc(-c2ccc(S(=O)(=O)N3CCCC3)cc2)cs1	-46.3
Cc1ccc(C(=O)N(C)S(C)(=O)=O)cc1Cl	-46.5
O=c1oc(-c2ccc(F)cc2)nn1CC1CCOC1 (stereo not given)	5.53
CC1CN(C)CCN1C(=O)COc1cccc(Oc2ccccn2)c1 (stereo not given)	10.7
CCC(c1ccccc1)S(=O)(=O)CCO (stereo not given)	-136
CC(NC(=O)N1CCCN(CC(F)F)CC1)c1ccco1 (stereo not given)	-6.03
Cc1ncc(S(=O)(=O)N(CC(C)C)c2cccc(O)c2)s1	-41.2
Cc1cc(C(=O)N2CCCC2CN2CCCC2)no1 (stereo not given)	10

Structure (SMILES)	cytotoxicity at 10 µM [%]
CN(C)Cc1ccc(C(=O)N2CCCC(n3cccn3)C2)cc1 (stereo not given)	-0.798
CC(=O)N1CCC(NC(=O)c2cc(Cl)ccc2O)CC1	0.0966
Cc1nc(C(=O)NS(=O)(=O)c2cccc(C#N)c2)cs1	-1.95
COCCN1CCC(NC(=O)C/C=C/c2ccc(C(C)C)cc2)CC1	-0.616
CCc1cnc(CN(C)C(C)C(=O)N2CCc3ccccc3C2)s1 (stereo not given)	7.2
Cn1c(C2CCCCN2C(=O)CN2CCCC2=O)nc2ccccc21 (stereo not given)	-0.62
CNC(=O)NC(=O)C(C)N1CCC(c2c[nH]c3ccc(OC)cc23)CC1 (stereo not given)	12.5
CC(NC(=O)CCn1cccn1)c1cccs1 (stereo not given)	-3.57
N#Cc1cc(NC(=O)c2ccncc2)ccc1N1CCC(O)CC1	7.48
CC(C)(C)n1ncc2c1CCCC2NCc1ccc2c(c1)CCO2 (stereo not given)	2.55
Cc1nc(C)c(C(=O)Nc2cccc(CN3CCC(CO)CC3)c2)o1	-154
CCn1cc(S(=O)(=O)NC(=O)CCc2c[nH]c3ccccc23)cn1	-11.3
Cc1cn2c(n1)C(CNCc1cccc3c1OCO3)CCC2 (stereo not given)	-0.372
Cc1cc(N2CCC(NC(=O)CCC3CCCO3)CC2)nc(C)n1 (stereo not given)	-8.21
COCc1ccc(C(=O)NS(=O)(=O)c2ccc3c(c2)CCC(=O)N3)cc1	-1.89
Cc1nnc(C(C)N2CCc3[nH]c4ccc(Cl)cc4c3C2)o1 (stereo not given)	-9.77
Cc1ccnc(NC(=O)C2CCN(CCCn3ccnc3)CC2)c1	-57.9
COc1cccc(CN(C)Cc2nc(C(C)C)no2)c1	-43.6
Clc1cccc(-c2noc(CCN3CCN(c4ccncc4)CC3)n2)c1	24
Cc1cc(NC(N)=O)ccc1C(=O)N(C)C	12.2
Cc1nnc([C@@]23CCO[C@@H]2CCN(S(=O)(=O)c2ccccc2)C3)o1	-99.4
CC(C)Nc1ncnc2c1CCN(C(=O)CCc1ccccc1)CC2	-72

Structure (SMILES)	cytotoxicity at 10 µM [%]
Cn1cc(CNCC2Cn3nnc(-c4ccccc4)c3CO2)cn1 (stereo not given)	-4.66
CC(C)NC(=O)N1CC(=O)c2sc(Nc3ccc(C#N)cc3)nc2C1	-7.77
CN(CCCc1ccccc1)C(=O)c1cn2c(n1)CNCC2	-52.4
CC(C)n1ccnc1C1CCCN(c2nc3ccccc3s2)C1 (stereo not given)	5.07
CC(C)N1CCC(C(=O)NC[C@H]2CCc3ccccc3O2)CC1	11.1
CC(C)C[C@H](Nc1nc(C2CCCC2)nc2c1cnn2C)C(N)=O	-42.3
OC(c1ccccn1)C1CCN(Cc2cc3n(n2)CCNC3)CC1 (stereo not given)	15.4
COc1ccc(-c2cc(N)ccn2)c(OC)c1OC	11.4
C[C@@H]1CN(Cc2cc(C3CCCCC3)no2)CC[C@]1(C)O	-13.2
COCCC(=O)N[C@H]1CC[C@H](Nc2nccc(-c3ccncc3)n2)C1	11.5
Cc1cc(CN2CCCC2)cc(Oc2ccc(C(F)(F)F)cn2)c1	-9.72
CCN1CCN(c2ncnc3c2CCN(C(=O)C2CC2)C3)CC1	-3.2
CC(=O)N1CCc2[nH]cnc2C12CCN(C(=O)Cc1cccs1)CC2	7.2
Cc1nc(NC2CCS(=O)(=O)CC2)cc(C2CCCNC2)n1 (stereo not given)	-11
CCNC(=O)[C@@H]1C[C@H](N)CN1Cc1ccc(-c2cc[nH]n2)o1	-47.6
COc1ccc2c(c1)OCC(Cc1cncc(N)c1)C2 (stereo not given)	-0.918
Cc1sc2ncnc(N3CCC(N(C)Cc4cnn(C)c4)CC3)c2c1C	-2.98
COc1ccc(-c2ccoc2)cc1CNC1CCCC1	-3.45
CN(Cc1ccccc1)S(=O)(=O)N1C[C@@H](C(=O)O)[C@H](C2CC2)C1	-150
Cc1ncsc1CCN(C)C(=O)CN1CCOC1=O	-15.3
CC(C)=CCC1(C(=O)O)CCCN(CCC(=O)NC2CC2)C1 (stereo not given)	-7.69
CCc1n[nH]c(C(=O)N2CCN(c3ccc4ccccc4c3)CC2)c1C	-3.03

Structure (SMILES)	cytotoxicity at 10 µM [%]
CNc1nc(C)c(C(=O)N2CCC(C(O)Cc3ccccc3)CC2)s1 (stereo not given)	3.11
O=C(C1CC1)N1CCC(C(=O)N2CCC(c3ccc(F)cc3)C2)CC1 (stereo not given)	-46.3
NC(=O)CCn1cc(CNCc2csc(N)n2)c2ccccc21	6.7
CCc1cnc(NCCS(=O)(=O)N(C)C)nc1	-10.2
NC(=O)c1cc2c(nc1Oc1cccc(CN3CCCC3)c1F)CCC2	-1.47
CCc1cc(N2CCC(NC3CN4CCC3CC4)CC2)nc(N(C)C)n1 (stereo not given)	-2.12
CC(=O)N[C@@H]1CN(C(=O)c2cc3ccccc3[nH]2)C[C@H]1c1ccc(C)o1	-10.2
Cc1ccc(NC(=O)c2coc(C)n2)c(C)c1	-4.94
COc1ccc(C)cc1NC(=O)c1coc(C)n1	-7.66
COCc1ncc(CN(Cc2ccncc2)Cc2ccc(C)s2)cn1	-47
COc1ccc(-c2nccn2CC(O)CN2CCCC2)c(F)c1 (stereo not given)	2.87
CC(=O)Nc1ccc(Cl)c(C(=O)N(C)C(C)c2nccs2)c1 (stereo not given)	-42.8
O=C1CC2(CCN(Cc3ccc(Cl)s3)C2)C(=O)N1 (stereo not given)	-3.3
CCn1ccc2ccc(CN3CCCC3c3nc(C(C)C)no3)cc21 (stereo not given)	5.15
CC(C)SCC(=O)N1CCc2c(nc(N(C)C)nc2N(C)C)C1	21.1
Cc1nnc(CCNC2CCN(c3ncnc4c(C)csc34)CC2)s1	20.7
NC(=O)C1CCCN(Cc2c(-c3ccco3)[nH]c3ncccc23)C1 (stereo not given)	3.91
COc1ccc(-n2ccc(C(=O)NCCN3CCCC(C)C3)n2)cc1 (stereo not given)	-0.0158
c1ccc(CCN2CCN(c3ccc4nncn4n3)CC2)cc1	-11.7
CC(C)c1nccn1C1CCCN(C(=O)CCc2cscn2)C1 (stereo not given)	-7.81
O=C1CN(C(=O)c2cccc(OCc3cscn3)c2)CCN1	1.9
c1cc(CNCC2CNc3ccnn3C2)cc(N2CCOCC2)n1 (stereo not given)	-5.13

Structure (SMILES)	cytotoxicity at 10 µM [%]
O=C(CCc1ccc(Cl)s1)N1CCC(N2CCNC2=O)CC1	2.6
CC(=O)NCc1ccc(C(=O)N2CCCCC2Cn2cccn2)o1 (stereo not given)	-4.22
CCC(CN1CCOCC1)n1cncc1-c1ccc2c(c1)CCN2CC (stereo not given)	14.9
O=C(C1CCCCC1)N1CCC2(CC1)CNCc1ccccc12	-6.13
Fc1ccc(CN2CCO[C@H]3[C@H](Oc4ccccn4)CC[C@@H]32)cc1	6.44
COc1ccc(CN2CC[C@@H]3[C@H]2CCC(=O)N3c2cnn(C)c2)cc1	17.4
CCOCc1cncc2c1CCN(C(=O)c1cscn1)C2	-107
Fc1ccc(N2CCOC3(COCCN(c4ncccn4)C3)C2)cc1 (stereo not given)	-95.4
O=C(NC1CC1)[C@@H]1CCO[C@@H]2CCN(CC3CCC3)C[C@H]21	-111
Fc1cnc(N2C[C@@H]3C[C@@H](c4nc(C5CC5)cs4)O[C@@H]3C2)nc1	22.8
Fc1ccc(CN2CCCC3(COCCN(Cc4c[nH]nn4)C3)C2)cc1 (stereo not given)	4.9
Cc1ccc(CNC2CCCc3c2cnn3Cc2ccccc2)s1 (stereo not given)	0.338
COc1ccc(C[C@H]2CN(c3nnc(C)s3)CC[C@H]2OC)cc1	8.04
O=C(c1ccccc1)N1CCCC2(CCN2Cc2cccc(F)c2)C1 (stereo not given)	-121
O=C(c1cccnc1)N1CCC2(CCN(C(=O)N3CCCC3)CC2)C1	-103
CCn1nnc2c1C(COCCN(C)C)CN(Cc1ccco1)C2 (stereo not given)	1.86
CCC(=O)N1CCC2(CC1)CC(N1CCOCC1)c1cc(C)ccc12 (stereo not given)	-149
CNC(=O)C1CCC2(CCN(c3nncs3)CC2)CO1 (stereo not given)	6.01
Cc1ccc(CN2CC[C@@H]3[C@@H](CO[C@H]3CN(C)C)C2)o1	-130
c1cnc(N2CCC3(CCN(Cc4cccnc4)CC3)CC2)nc1	-88.4
CNC(=O)N1C[C@@H]2C[C@H](C(=O)Nc3ccccc3)[C@H](C1)O2	-2.24
CN(C)C(=O)CN1C[C@H]2CC[C@@H](C1)N(Cc1cccc(Cl)c1Cl)C2	-5.3
